Consider three compounds from paper PMC9096626 (RSC Advances, 2022).

Assay [1] in a line: iEDDA cycloaddition kinetics with TCO-OH. To be noted: water : DMSO (4 : 1), 37 °C. Summed up:
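Pseudo-first-order runs at 37 °C used varied TCO-OH concentrations at 10- to 50-fold excess over the tetrazine amino acid. Full spectra (700–200 nm) were followed by time-resolved UV-Vis and fitted as single-step kinetics to give kobs. Second-order rate constants came from the slope of kobs against [TCO-OH].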

For assay [2], the system named is Somatostatin receptor type 2 (SSTR2). The conditions noted are these: statement in words; cited from earlier work.

As for `Cl.N[C@@H](CC1=CCC(O)(c2nncnn2)C=C1)C(=O)O` (stereo partly drawn) [4a], the “iEDDA cycloaddition rate relative to methyl analogue 4b” value in assay [1] was determined as 14 times.

For `Cl.N[C@@H](Cc1ccc(Oc2nnc(-c3ccccc3)nn2)cc1)C(=O)O` [4c], the “iEDDA cycloaddition rate relative to methyl analogue 4b” value in assay [1] is reported as “three times faster than 4b”. As to octreotide, the “affinity for Somatostatin receptor type 2 (SSTR2)” value in assay [2] is “high affinity”.
